# Screening results from PubChem BioAssay.
# Casp6 inh: human caspase-6 inhibitors, primary screen, biochemical, VEID-R110 fluorescence, single point, set 2; purified caspase-6, Z-VEID-R110 cleavage fluorescence; inhibition, % at 12.5 µM; 350,000 compounds, 0.53% hits;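 active means mean inhibition across replicates at least about 35%, with every replicate also reaching that limit, limit read from the data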;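 further: 0% = median of neutral control wells and 100% = no fluorescence left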
# NSD2 inh: NSD2 histone methyltransferase inhibitors, primary screen, biochemical, AlphaScreen, single concentration, set 2; inhibition, % at 12.5 µM; NSD2 peptide methylation, 120 min; AID 743445, 2014; 310,000 compounds, 0.54% hits; in the data active means inhibition above about 50%
# UCH37 DUB inh: inhibitors of human UCH37 deubiquitinase, primary screen, biochemical, Ub-AMC cleavage, fluorescence | 330,000 compounds, 0.33% hits | inhibition, % (test concentration not listed) | AID 588478, 2011 | Ubiquitin carboxyl-terminal hydrolase isozyme L5 (Homo sapiens), Q9Y5K5 | purified proteasome/UCH37;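 active means mean inhibition over replicate wells above about 20%, limit read from the data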;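 further: 0% = compound-free wells with enzyme and 100% = wells lacking proteasome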
# Target sequence (Q9Y5K5 whole entry, looked up): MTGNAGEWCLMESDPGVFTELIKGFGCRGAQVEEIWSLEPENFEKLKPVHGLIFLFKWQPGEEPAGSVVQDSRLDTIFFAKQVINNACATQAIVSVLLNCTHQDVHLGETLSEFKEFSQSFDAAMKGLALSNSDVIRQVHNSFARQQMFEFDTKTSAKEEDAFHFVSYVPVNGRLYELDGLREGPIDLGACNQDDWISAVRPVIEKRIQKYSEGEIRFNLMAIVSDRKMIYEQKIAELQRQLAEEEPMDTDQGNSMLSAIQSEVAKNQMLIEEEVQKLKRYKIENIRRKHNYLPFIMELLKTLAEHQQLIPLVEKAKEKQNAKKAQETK
#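 System: Proteasome-associated human UCH37 deubiquitinase; Input: 0.15 nM proteasome in added enzyme buffer; Also added: Ub-AMC substrate from 1 µM stock; Incubation: 30 min compound-proteasome preincubation then 25 min substrate reaction, room temperature; Detection: fluorescence, ex 355 nm, em 460 nm; Read-out: % inhibition of Ub-AMC cleavage fluorescence; Benchmarks: no-proteasome and no-compound wells.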
# FGF22 binding: binders of human FGF22 protein, primary screen, FGF22 synaptogenesis inhibitor project, biophysical, thermal shift, single point; 340,000 compounds, 1.5% hits; Fibroblast growth factor 22 (Homo sapiens), Q9HCT0; recombinant FGF22 thermal shift, SYPRO orange fluorescence; percent of sucrose octasulfate shift, DMSO zero; activity (Tm shift, normalised), % at 9.99 µM;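 active means mean Tm shift, scaled 0 neutral to 100 positive control, at about 1.3% or above, every replicate too, limit read from the data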
# SIRT5 inh: SIRT5 desuccinylase inhibitors, primary screen, biochemical, fluorescence imaging, single point, set 5; AID 652115, 2013; 330,000 compounds, 1.1% hits; inhibition, % at 15 µM; NAD-dependent protein deacylase sirtuin-5, mitochondrial (Homo sapiens), Q9NXA8; Purified SirT5, succinyl-peptide AMC, trypsin-coupled fluorescence; in the data active means inhibition above about 15%
# Target sequence (Q9NXA8 whole entry, looked up): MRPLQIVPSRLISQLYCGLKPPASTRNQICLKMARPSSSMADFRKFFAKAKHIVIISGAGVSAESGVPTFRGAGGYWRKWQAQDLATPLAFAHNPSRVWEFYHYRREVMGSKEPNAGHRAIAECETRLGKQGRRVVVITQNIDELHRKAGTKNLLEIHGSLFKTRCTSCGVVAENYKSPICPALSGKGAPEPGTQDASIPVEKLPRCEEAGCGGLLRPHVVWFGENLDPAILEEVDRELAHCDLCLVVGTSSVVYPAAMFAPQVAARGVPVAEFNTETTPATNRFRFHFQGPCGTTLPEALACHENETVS
# Active calls of the source: *; i = inactive; . = no result shown. Hits are enriched below; roughly 2.6% of the tested compounds scored in any of these assays.
SMILES,Casp6 inh,NSD2 inh,UCH37 DUB inh,FGF22 binding,SIRT5 inh
O=C(CCCN1C(=O)/C(=C\c2cccs2)SC1=S)Nc1cccnc1,-1,6,5,0,.
Cc1cccc(S(=O)(=O)N2C[C@@H](O)COC[C@@H]3O[C@H](CC(=O)Nc4ccccc4)CC[C@H]32)c1,0,.,.,0,-1
COc1ccccc1-c1cn(CC[C@@H]2CC[C@@H](NC(=O)CCN3CCCCC3)[C@H](CO)O2)nn1,4,.,.,0,-4
NCC[C@@H]1CC[C@H](NC(=O)c2ccccc2F)[C@@H](CO)O1,39*,.,.,0,-2
Cc1ccc(NC(=O)Cn2cnc3ccccc32)cc1C,1,0,3,43*,1
CCc1c(C(=O)OCc2ccccc2)[nH]c(C)c1C,3,2,6,0,-5
CC1C/C=C/C=C/C=C/C=C/C(O[C@@H]2O[C@H](C)[C@@H](O)[C@H](N)[C@@H]2O)CC2OC(O)(CC(O)CC3OC3/C=C/C(=O)O1)CC(O)C2C(=O)O (stereo not given in full),45*,.,.,0,0
COc1ccc(Br)cc1C(=O)NN=Cc1ccc2c(c1)n(C)c(=O)n2C,.,.,i,.,.
O=[N+]([O-])c1ccc2nc(-c3ccncc3)[nH]c2c1,-1,-1,9,0,0
O=C(NCC(F)(F)F)[C@@H]1[C@@H](CO)[C@@H]2Cn3c(cccc3=O)[C@@H]2N1Cc1cccc(F)c1,-1,.,.,0,16*
O=C(CCc1nnc(CCCc2ccccc2)o1)NCCN1CCOC1=O,0,2,1,43*,-2
COc1ccc(C=NNC(=O)c2cccnc2)cc1Cn1nc([N+](=O)[O-])c(Br)c1C,.,.,4,.,.
O=C(Cc1cccs1)N/N=C/C=C/c1ccco1,38*,2,.,0,-2
C[C@H](CO)N1C[C@H](C)[C@@H](CN(C)S(=O)(=O)c2ccccc2)Oc2cc(-c3cccc(F)c3)ccc2S1(=O)=O,-1,.,.,0,7
CCCNC(=O)N[C@@H]1CC[C@H](CC(=O)NCCc2ccccc2)O[C@@H]1CO,-1,.,.,0,0
COc1ccc2oc(C(=O)OCC(=O)N3CC(C)CC(C)C3)c(C)c2c1 (stereo not given),-5,-1,-35,-1,1
NNC(=O)c1ccc(CN2C(=O)c3cccc4cccc2c34)cc1,0,0,-23,44*,-1
COc1ccc(S(=O)(=O)Nc2ccc3c(c2)C(=O)N([C@@H](C)CO)C[C@H](C)[C@H](CN(C)C(=O)CCC(F)(F)F)OCCCC[C@H](C)O3)cc1,1,.,.,0,3
C=CCOc1ccc2cccc(C=NNC(=O)c3cc4cc([N+](=O)[O-])ccc4s3)c2c1,.,.,6,.,.
O=C1C2C(C(=O)N1/N=C/c1cc([N+](=O)[O-])c(O)cc1O)C1C=CC2C12CC2 (stereo not given),76*,25,.,0,6
CC(C)NC(=O)Nc1cccc2c1O[C@@H](CN(C)C(=O)Nc1ccccc1)[C@@H](C)CN([C@H](C)CO)C2=O,-1,.,.,0,4
Cc1ccccc1N1C(=O)C2ON(c3ccccc3)C(c3ccco3)C2C1=O (stereo not given),1,-1,1,0,23*
COc1ccc(NC(=O)N(C)C[C@@H]2OCCCC[C@H](C)Oc3ccc(NS(=O)(=O)c4ccc(C)cc4)cc3C(=O)N([C@H](C)CO)C[C@H]2C)cc1,-2,.,.,.,6
COc1ccc(/C=C/C(=O)NNC(=O)c2cc(C)oc2C)cc1,1,2,2,0,23*
Cc1ccc(CNC(=O)C2CCCN(S(=O)(=O)N3CC(C)CC(C)C3)C2)cc1 (stereo not given),-2,-6,3,0,20*
SMILES,Casp6 inh,NSD2 inh,UCH37 DUB inh,FGF22 binding,SIRT5 inh
Cc1cc(C)n(-c2ccc(C(=O)Nc3ccccn3)cc2)n1,.,1,5,.,.
CC(C)NC(=O)Nc1ccc2c(c1)C(=O)N([C@H](C)CO)C[C@H](C)[C@H](CN(C)C(=O)Cc1ccccc1)OCCCC[C@H](C)O2,-2,.,.,0,19*
C[C@@H]1CN([C@@H](C)CO)C(=O)Cc2cc(NS(=O)(=O)c3ccc(Cl)cc3)ccc2O[C@@H]1CN(C)CC1CCCCC1,1,.,.,.,20*
O=C(Nc1ccccc1F)Nc1ccccc1F,1,-1,4,44*,-1
COc1ccc(NC(=S)NNC(=O)c2cccnc2)cc1OC,-1,-2,3,0,3
C[C@@H]1CN([C@H](C)CO)C(=O)c2cc(NS(=O)(=O)c3ccccc3)ccc2O[C@@H]1CN(C)Cc1ccncc1,2,.,.,0,2
C[C@@H]1CCCCO[C@H](CN(C)C(=O)NC2CCCCC2)[C@@H](C)CN([C@H](C)CO)C(=O)c2cc(NC(=O)C3CCCCC3)ccc2O1,6,.,.,0,9
Oc1ccc(Br)cc1CNc1cccc2cccnc12,3,13,.,0,-2
CCOC(=O)/C(C#N)=C1/C=Nc2ccccc2N1,.,-3,8,.,.
Cc1ccc(NC(=O)c2nnn(-c3cccc(C(F)(F)F)c3)c2N)cc1,-3,-1,2,53*,-1
C[C@H]1CN([C@@H](C)CO)C(=O)c2cccc(NC(=O)Nc3ccc(C(F)(F)F)cc3)c2O[C@H]1CN(C)Cc1ccc(-c2ccccc2)cc1,0,.,.,0,2
C=CCNC(=O)COc1ccc(Oc2ccccc2)cc1,-2,-1,1,0,-2
COc1ccc(CN(C)C[C@H]2Oc3c(NC(=O)Nc4ccc(F)cc4)cccc3C(=O)N([C@@H](C)CO)C[C@H]2C)cc1,-1,.,.,0,-1
O=C1NN(c2ccccc2)C(=O)/C1=C/c1ccc(Sc2ccc(Cl)cc2)o1,40*,.,12,0,3
CCN1[C@@H]2c3ccc(C4=CCCC4)c(=O)n3C[C@@H]2[C@@H](CO)[C@@H]1C(=O)N(C)C,1,.,.,0,-2
COc1ccc(NC(=O)C(CC(=O)O)Cc2ccc(C)cc2)cc1 (stereo not given),-5,-3,1,43*,0
CN1C[C@H](O)COC[C@@H]2O[C@@H](CC(=O)N3CCN(c4ccccc4)CC3)CC[C@H]21,2,.,.,0,-2
C[C@@H]1CN([C@H](C)CO)C(=O)c2cc(NS(=O)(=O)c3ccccc3)ccc2O[C@@H](C)CCCCO[C@H]1CN(C)C(=O)Nc1ccccc1,-3,.,.,-1,4
C[C@H](CO)N1C[C@H](C)[C@@H](CN(C)Cc2ccc(C(F)(F)F)cc2)Oc2ccc(NC(=O)Cc3ccccc3)cc2CC1=O,-5,.,.,0,16*
CN(C)c1ccc(C=NNC(=O)CNC(=O)/C=C/c2ccco2)cc1,.,.,-40,.,.
COc1ccc(S(=O)(=O)Nc2ccc3c(c2)CC(=O)N([C@@H](C)CO)C[C@H](C)[C@@H](CN(C)Cc2ccc(C(F)(F)F)cc2)O3)cc1,0,.,.,-1,16*
